These results are taken from ChEMBL document CHEMBL3526116, “Toxicological evaluation of acyl glucuronides of nonsteroidal anti-inflammatory drugs using human embryonic kidney 293 cells stably expressing human UDP-glucuronosyltransferase and human hepatocytes” (Drug Metab Dispos, 2011).

Each structure is given as a SMILES string.

Series [1] concerns HEK293. Description: Cytotoxicity against HEK293 cells expressing UGT1A3 assessed as decrease in cell viability at 1 mM measured at 24 hrs by MTT assay. The series is classed as ADME, cell-based. The conditions noted are these: human, hek293, 24 h, 1000 µM. For orientation: Formazan colour is commonly taken as a measure of viable cells.
Series [2] relates to HEK293. Description: Cytotoxicity against HEK293 cells expressing UGT assessed as decrease in cell viability at 1 mM measured up to 72 hrs by MTT assay. The conditions noted are these: human, hek293, 72 h, 1000 µM. It counts as ADME, cell-based. The essentials:
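Mock and UGT1A3/UGT1A4 stable HEK293 cells given drug for up to 72 h; viability measured by WST-8-based MTT assay.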

In series [3] the test system is HEK293. Briefly: Cytotoxicity against HEK293 cells expressing UGT1A4 assessed as decrease in cell viability at 1 mM measured at 24 hrs by MTT assay. It counts as ADME, cell-based. The following applies: human, hek293, 24 h, 1000 µM.
Series [4] concerns HEK293. Briefly: Genotoxicity in HEK293 cells expressing UGT1A3 assessed as DNA strand breaks at 0.1 mM after 24 hrs by comet assay. It counts as toxicity, cell-based. The conditions noted are these: human, hek293, 24 h, 100 µM. The essentials: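 HEK293 cells stably expressing UGT1A3, seeded 24 h before treatment and exposed 24 h in 0.5% FBS DMEM (vehicle 0.1% DMSO). Alkaline comet assay: low-melting agarose embedding, lysis pH 10 for 1 h at 4°C, 30 min unwinding in NaOH/EDTA, electrophoresis 300 mA for 20 min, ethidium bromide stain. Tail extent moment scored on 150-180 cells over more than 3 experiments, median (IQR).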

The test system of series [5] is Hepatocyte. Briefly: Drug level in human hepatocytes assessed per 2 x 10^5 cells treated with ibuprofen at 1 mM measured at 6 hrs by LC-MS/MS analysis in presence of acyl glucuronidation inhibitor (-)-borneol. The following applies: 1000 µM. It counts as ADME, cell-based.
The target in series [6] is T1, UDP-glucuronosyltransferase 1A3 (Homo sapiens, UniProt P35503).
T1 sequence (P35503 whole entry): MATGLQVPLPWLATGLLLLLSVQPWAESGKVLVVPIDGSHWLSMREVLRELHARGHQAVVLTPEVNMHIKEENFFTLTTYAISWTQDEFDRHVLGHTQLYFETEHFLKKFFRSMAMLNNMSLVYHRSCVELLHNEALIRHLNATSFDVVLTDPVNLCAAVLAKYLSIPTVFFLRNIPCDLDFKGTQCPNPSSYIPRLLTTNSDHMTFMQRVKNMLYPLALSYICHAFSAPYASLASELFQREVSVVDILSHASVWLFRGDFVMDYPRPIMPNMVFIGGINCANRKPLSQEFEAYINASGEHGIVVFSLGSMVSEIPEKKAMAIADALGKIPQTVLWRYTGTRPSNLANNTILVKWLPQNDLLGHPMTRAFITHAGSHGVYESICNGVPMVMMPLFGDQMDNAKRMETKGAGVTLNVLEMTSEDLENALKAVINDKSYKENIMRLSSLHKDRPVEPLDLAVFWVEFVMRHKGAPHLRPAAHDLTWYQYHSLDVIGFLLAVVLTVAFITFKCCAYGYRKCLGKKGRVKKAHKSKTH
Description: Activity of human UGT1A3 expressed in HEK293 cells assessed as enzyme-mediated compound formation per 2 x 10^5 cells treated with ibuprofen at 1 mM measured at 24 hrs by LC-MS/MS analysis. The series is classed as ADME, cell-based. The conditions noted are these: hek293, 24 h, 1000 µM. Put shortly:
(§1)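 HEK293 stably expressing human UGT1A3 (G418-selected), 2 x 10^5 cells/well in 1 mL DMEM with 0.5% FBS, exposed immediately to drug for 6, 12 or 24 h; DMSO ≤0.1% final. Cells and medium separated by centrifugation, cell fraction resuspended in PBS; aliquots mixed 1:1 with methanol/acetic acid (100:1), spun, supernatant analysed by LC-MS/MS. Triplicate determinations, mean ± SD.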

The test system of series [7] is Hepatocyte. Description: Drug level in human hepatocytes assessed per 2 x 10^5 cells treated with ibuprofen at 1 mM measured at 6 hrs by LC-MS/MS analysis in absence of acyl glucuronidation inhibitor (-)-borneol. The series is classed as ADME, cell-based. The conditions noted are these: 1000 µM.
The target in series [8] is T1, UDP-glucuronosyltransferase 1A3. Description: Activity of human UGT1A3 expressed in HEK293 cells assessed as enzyme-mediated compound formation in cell culture medium treated with ibuprofen at 1 mM measured at 6 to 24 hrs by LC-MS/MS analysis. It counts as ADME, cell-based. The conditions noted are these: hek293, 1000 µM. Put shortly: as §1
Series [9] is described as follows: Drug level in cell culture medium treated with ibuprofen at 1 mM measured at 6 hrs by LC-MS/MS analysis in absence of acyl glucuronidation inhibitor (-)-borneol. It counts as physicochemical. The conditions noted are these: 1000 µM.
Series [10] can be described thus: Drug level in cell culture medium treated with ibuprofen at 1 mM measured at 6 hrs by LC-MS/MS analysis in presence of acyl glucuronidation inhibitor (-)-borneol. It counts as physicochemical. The following applies: 1000 µM.
Series [11] deals with T1, UDP-glucuronosyltransferase 1A3. Briefly: Activity of human UGT1A3 expressed in HEK293 cells assessed as enzyme-mediated compound formation in cell culture medium treated with ibuprofen at 1 mM by LC-MS/MS analysis. It counts as ADME, cell-based. The conditions noted are these: hek293, 1000 µM, TDE = time-dependent effect. Put shortly: as §1
The test system of series [12] is Nucleic Acid. Description: Ratio of drug level in human hepatocytes to HEK293 cells expressing UGT1A3 treated with ibuprofen at 1 mM. The series is classed as ADME, cell-based, Hepatocyte. The following applies: 1000 µM. The essentials: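 Acyl glucuronide in cell fraction (pmol/2 x 10^5 cells) by LC-MS/MS after 6 h exposure in human hepatocytes without (-)-borneol, set against HEK/UGT1A3 cells (2 x 10^5 cells/well, DMEM with 0.5% FBS) exposed to the same drug level; cells pelleted at 3000 x g, resuspended in PBS, extracted with methanol/acetic acid.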

Series [13] has as its system HEK293. Description: Genotoxicity in HEK293 cells expressing UGT1A3 assessed as DNA strand breaks at 1 mM after 24 hrs by comet assay. It counts as toxicity, cell-based. The following applies: human, hek293, 24 h, 1000 µM. The essentials:
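Alkaline comet assay: HEK/UGT1A3 cells seeded 24 h before, treated 24 h in DMEM with 0.5% FBS (vehicle 0.1% DMSO; MMS 0.1 mM positive control). Cells embedded in LMP agarose, lysed 1 h at 4°C at pH 10, unwound 30 min in NaOH/EDTA, electrophoresed 300 mA 20 min, ethidium-stained; tail moment scored on 150-180 comets over >3 experiments, median (IQR).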

On to `CC(=O)Oc1ccccc1C(=O)O` [ASPIRIN], for which the Activity result in series [1] was “Non-toxic”.
As for `Cc1ccc(C)c(OCCCC(C)(C)C(=O)O)c1` [GEMFIBROZIL], the Activity result in series [1], in series [2] and in series [3] was “Non-toxic” each time.
Turning to `O=C(O)c1cccnc1Nc1cccc(C(F)(F)F)c1` [NIFLUMIC ACID], the Activity result in series [1] is recorded as “Non-toxic”.
Regarding `COS(C)(=O)=O` [METHANESULFONIC ACID METHYL ESTER], the Activity result in [4] is listed as “Toxic”.
For the compound `CC(C)(Oc1ccc(CCNC(=O)c2ccc(Cl)cc2)cc1)C(=O)O` [BEZAFIBRATE], in series [1], the Activity entry is given as “Non-toxic”.
Consider `CC(C)Cc1ccc(C(C)C(=O)O[C@@H]2O[C@H](C(=O)O)[C@@H](O)[C@H](O)[C@H]2O)cc1` (stereo not given in full), for which the Drug metabolism in series [5] was found to be 3.5 pmol; in series [6], 7.2 pmol; in series [7] it was 27.7 pmol; in series [8], 114.7 pmol/mL; in series [9], 1156.7 pmol/mL; in series [10], 126.5 pmol/mL. Further, the Drug metabolism result in series [11] is given as “tde”. For the same compound, the Ratio in [12] is 6.
For `NS(=O)(=O)c1cc(C(=O)O)c(NCc2ccco2)cc1Cl` [FUROSEMIDE], the Activity entry in series [1] was “Non-toxic”.
`CC(C)(Oc1ccc(Cl)cc1)C(=O)O` [CLOFIBRIC ACID]: the Activity entry in series [1] is “Non-toxic”; in [13] it was “Toxic”; in series [2], “Non-toxic”; in series [3], “Non-toxic”.
